{
  "source": "ChEMBL document CHEMBL5661970",
  "about": "(Cancer Res, 2006)",
  "key": {"[1]": {"assay": "AUC (0-infinity) in F344/N JcL-rnu athymic rat at 1 mg/kg, po measured upto 72 hrs by HPLC-MS/MS analysis", "type": "ADME, organism-based", "settings": "in vivo", "summary_of_the_method": "(§1)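 Female athymic rats, four per group, given a single oral dose suspended in 0.5% methyl cellulose in water. Tail-vein blood was drawn at set times up to 72 h. Serum was spiked with internal standard, deproteinated with acetonitrile and analysed by HPLC-MS/MS. AUCinf came from noncompartmental analysis.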"}, "[2]": {"test_system": "Calu-6", "assay": "Antitumor activity against human Calu-6 cells xenografted in RH-rnu/rnu athymic rat assessed as decrease in capillary permeability in tumor at 1.0 mg/kg, po measured on day 13 by DCE-MRI analysis relative to control", "type": "functional", "design": "scale not given: the % may be the effect or the level left"}, "[3]": {"assay": "Maximum concentration at steady state in F344/N JcL-rnu athymic rat at 0.2 mg/kg/day, po measured upto 72 hrs by HPLC-MS/MS analysis", "type": "ADME, organism-based", "settings": "in vivo", "summary_of_the_method": "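Steady-state serum levels for repeated oral 0.2 mg/kg daily dosing were simulated from single-dose serum data (female F344/N JcL-rnu rats, four per group, tail-vein sampling to 72 h, HPLC-MS/MS, noncompartmental analysis), not measured directly.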"}, "[4]": {"test_system": "Calu-6", "assay": "Antitumor activity against human Calu-6 cells xenografted in RH-rnu/rnu athymic rat assessed as increased pericyte coverage at 1 mg/kg, po administered for 14 days by immunofluorescence staining analysis relative to control", "type": "functional", "settings": "time 14 day", "summary_of_the_method": "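Calu-6 xenografted athymic rats were randomized at 273-275 mm3 and dosed orally for 2 weeks. Paraffin sections were double-stained with anti-CD31 and Cy3-anti-α-smooth muscle actin. Pericyte-associated endothelial cells were counted in six fields per tumor, with six tumors per group and Dunnett's test.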"}, "[5]": {"test_system": "A549", "assay": "Antitumor activity against human A549 cells xenografted in F344/N Jcl-rnu athymic rat assessed as tumor regression at 1.0 mg/kg, po relative to control"}, "[6]": {"test_system": "Calu-6", "assay": "Antitumor activity against human Calu-6 cells xenografted in RH-rnu/rnu athymic rat assessed as increased ratio of enlarged vessels with >100 uM diameter in tumor at 0.2 mg/kg, po administered for 14 days by H33342 dye based fluorescence microscopic analysis relative to control", "type": "functional", "settings": "time 14 day", "summary_of_the_method": "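Calu-6 tumor-bearing athymic rats, three per group, received oral drug at 0.2 or 1 mg/kg or vehicle on days 0-13. They were killed 1 min after i.v. H33342 at 20 mg/kg on day 13. 10 µm cryosections were cut from five tumor levels at least 200 µm apart and examined under UV epifluorescence. The major axis of fluorescent halos around vessels was measured by image analysis, with a Mann-Whitney test.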"}, "[7]": {"test_system": "HUVEC", "assay": "Antiproliferative activity against VEGF-induced human HUVEC cells assessed as cell viability incubated for 72 hrs by WST-1 assay"}, "[8]": {"test_system": "Calu-6", "assay": "Antitumor activity against human Calu-6 cells xenografted in RH-rnu/rnu athymic rat assessed as tumor growth inhibition at 0.2 mg/kg, po administered once daily for 6 to 21 days by DCE-MRI analysis", "settings": "time 6-21 day"}, "[9]": {"assay": "AUC (0-infinity) in F344/N JcL-rnu athymic rat at 5 mg/kg, po measured upto 72 hrs by HPLC-MS/MS analysis", "type": "ADME, organism-based", "settings": "in vivo", "summary_of_the_method": "as §1"}, "[10]": {"test_system": "LS174T", "assay": "Antitumor activity against human LS174T cells xenografted in gamma-irradiation induced RH-rnu/rnu athymic rat assessed as tumor growth inhibition at 1.0 mg/kg, po administered once daily for 2 weeks and measured on day 14 relative to control", "type": "functional", "settings": "light or radiation study, 336 h, read-out: TGI", "summary_of_the_method": "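Rats were γ-irradiated with 7 Gy whole body, and 24 h later received s.c. tumor cells. Fragments (20-30 mg) from ~1,500 mm3 tumors were then implanted s.c. into irradiated athymic rats. Oral dosing at 0.2 or 1 mg/kg or vehicle ran once daily for 2 weeks from day 0. Tumors were measured with calipers twice weekly (length×width²×0.5). TGI% was taken versus vehicle on day 14 (BxPC-3: day 13), with an unpaired t test on RTV.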"}},
  "note": "Activity calls are given as the source filed them. The rule behind the calls is not given here.",
  "data": [
    {"smiles": "COc1cc2nccc(Oc3ccc(NC(=O)Nc4cc(C)on4)c(Cl)c3)c2cc1OC", "note": "[TIVOZANIB]", "values": [
      {"measurement": "AUC(0-inf)", "setting": "[1]", "result": 7640, "unit": "ng·h/mL"},
      {"measurement": "Activity", "setting": "[2]", "result": 61, "unit": "%"},
      {"measurement": "Cmax", "setting": "[3]", "result": 124, "unit": "ng/mL"},
      {"measurement": "Activity", "setting": "[4]", "result": 50.5, "unit": "%"},
      {"measurement": "tumor regression % at 1 mg/kg", "setting": "[5]", "result": 33, "unit": "%"},
      {"measurement": "Activity", "setting": "[6]", "result": 24.3, "unit": "%"},
      {"measurement": "IC50", "setting": "[7]", "result": 0.67, "unit": "nM"},
      {"measurement": "Activity", "setting": "[8]", "result": "Active"},
      {"measurement": "AUC(0-inf)", "setting": "[9]", "result": 44500, "unit": "ng·h/mL"},
      {"measurement": "inhibition in vivo at 1 mg/kg", "setting": "[10]", "result": 99.7, "unit": "%"}
    ]}
  ]
}
